Publication PMC2650391 (Molecular cell, 2009)
Where no end group is shown, it is not given here.

Columns and labels:
HT1080 cells = experiment: TUNEL assay of ING4-dependent apoptosis; assay type: cell-based; conditions: HT1080, 400 ng/ml doxorubicin 20 hours, 48 hours after transfection
Procedure, shortened: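 HT1080 cells transfected with the plasmids, then given 400 ng/ml doxorubicin for 20 h, assayed 48 h after transfection. Cells fixed in methanol at −20C for 20 min, TUNEL-stained (TMR red) and mounted with DAPI. TUNEL-positive cells counted from images; s.e.m. from 3 independent fields.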

H3K4me3 = experiment: Global H3K4me3 levels, Western analysis of cell lysates; assay type: cell-based; conditions: demethylase transfection, ± ING4 overexpression
Procedure, shortened: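 Cells transfected with Rbp2 or Plu-1 demethylase, with or without ING4 overexpression. Whole-cell lysates probed by Western blot for H3K4me3. Four independent experiments, error bars S.E.M.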

[1] = tested on: H3K4me3 at Smc4, Egln1, Ext1 promoters; experiment: ChIP Realtime-PCR, H3K4me3 levels at target promoters; assay type: cell-based; conditions: doxorubicin treatment, all samples
[2] = tested on: H3K4me peptides / ING4 PHD finger; experiment: Biotinylated histone peptide pull-down, Western analysis; assay type: binding; conditions: individual substitutions, GST-fusion proteins
[3] = tested on: purified polynucleosomes (H3K4me3); experiment: Polynucleosome binding, Western analysis; conditions: recombinant proteins
Procedure, shortened: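 Recombinant ING4 PHD finger proteins, wild type or carrying substitutions in the H3K4me3-binding surface, incubated with purified polynucleosomes. Bound material detected by Western blot with antibodies to the four core histones, H3K4me3 and H3K9me3.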

[4] = tested on: gene promoters in HT1080 cells; experiment: ChIP-chip on whole genome promoter tiling arrays; assay type: cell-based; conditions: doxorubicin treatment; 292 doxorubicin-induced target promoters
[5] = tested on: Egln1, Ext1 and Smc4 mRNA; experiment: mRNA expression Realtime-PCR; assay type: cell-based; conditions: HT1080; relative to untreated wild-type cells
Procedure, shortened: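 HT1080 cells stably carrying vector, Flag-ING4 or Flag-ING4D213A, with doxorubicin-induced DNA damage. Transcripts measured by real-time PCR with TaqMan gene expression assays. Values are relative change versus untreated wild-type cells; error bars s.e.m.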

T47D cells = experiment: Soft agar assay, anchorage-independent growth; assay type: cell-based; conditions: colonies scored after 21 days, vs control vector
Procedure, shortened: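 T47D cells stably carrying pMSCV-ING4, pMSCV-ING4D213A or empty pMSCV; 55,000 cells plated in […] soft agar growth medium over a 1% agar base layer. Medium refreshed every three days; colonies counted at day 21. Four independent experiments, S.E.M.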

In the case of RBP2: H3K4me3-demethylase, the ING4-dependent apoptosis (HT1080 cells) is reported as “abrogated ING4-dependent apoptosis” and the “total H3K4me3 levels” value (H3K4me3) is reported as “decreased total H3K4me3 levels”.
`COc1cccc2c1C(=O)c1c(O)c3c(c(O)c1C2=O)C[C@@](O)(C(=O)CO)C[C@@H]3O[C@H]1C[C@H](N)[C@H](O)[C@H](C)O1` [doxorubicin] was tested, and the “H3K4me3 levels at Smc4, Egln1 and Ext1 promoters” value [1] was “modestly induced”.
With “D213A: ING4PHD with substitution D213A (EPTYCLCHQVSYGEMIGCANPDCSIEWFHFACVGLTTKPRGKWFCPR; cysteine pairing not given here; also: GST fusion, end not given here)” the “binding of ING4PHD mutants to H3K4me peptides in pull-down” value (“binding of ING4PHD mutants” below) [2] was “abrogated binding of the ING4PHD to the H3K4me peptides”.
With “W221A: ING4PHD with substitution W221A (EPTYCLCHQVSYGEMIGCDNPDCSIEAFHFACVGLTTKPRGKWFCPR; cysteine pairing not given here; also: GST fusion, end not given here)” the “binding of ING4PHD mutants” value [2] was “abrogated binding of the ING4PHD to the H3K4me peptides”.
In the case of “Y198A: ING4PHD with substitution Y198A (EPTACLCHQVSYGEMIGCDNPDCSIEWFHFACVGLTTKPRGKWFCPR; cysteine pairing not given here; also: GST fusion, end not given here)”, the “binding of ING4PHD mutants” value [2] is reported as “abrogated binding of the ING4PHD to the H3K4me peptides”.
In the case of “ING4PHD: recombinant ING4 PHD finger, aa 195–241 (EPTYCLCHQVSYGEMIGCDNPDCSIEWFHFACVGLTTKPRGKWFCPR; cysteine pairing not given here; also: GST fusion, end not given here)”, the “interaction with H3K4me3 in nucleosomes” value [3] is reported as “occurs in the context of nucleosomes”.
PLU-1: H3K4me3-demethylase was tested, and the ING4-dependent apoptosis (HT1080 cells) was “abrogated ING4-dependent apoptosis” and the “total H3K4me3 levels” value (H3K4me3) was “decreased total H3K4me3 levels”.
In the case of “ING4D213A: ING4 with a point mutation that abrogates H3K4me3 binding”, the “average occupancy on DNA damage-dependent promoters” value [4] is reported as “largely absent compared to the wild-type protein”, the “baseline smc4 expression” value [5] is reported as “inhibits baseline expression” and the “growth in soft agar” value (T47D cells) is reported as “failed to inhibit soft agar growth”.
